Experimental findings from ChEMBL document CHEMBL4825702, “5-Aminonaphthalene derivatives as selective nonnucleoside nuclear receptor binding SET domain-protein 2 (NSD2) inhibitors for the treatment of multiple myeloma” (Eur J Med Chem, 2021) are described below.

Data set [1] concerns RPMI-8226. Put plainly: Antiproliferative activity against human RPMI-8226 cells assessed as reduction in cell viability incubated for 6 days by CCK8 assay. In general terms: Tetrazolium assays rely on reduction of a dye to a coloured formazan, in cell work by metabolically active cells.
Data set [2] concerns MOLT-4. The experiment in a line: Antiproliferative activity against human MOLT-4 cells assessed as reduction in cell viability incubated for 6 days by CCK8 assay.
In data set [3] the test system is RS4-11. Put plainly: Antiproliferative activity against human RS4-11 cells assessed as reduction in cell viability incubated for 6 days by CCK8 assay. The settings on record: RS4-11, 6 days.
The subject of data set [4] is WSUDLCL2. The experiment in a line: Antiproliferative activity against human WSUDLCL2 cells assessed as reduction in cell viability incubated for 6 days by CCK8 assay.
Data set [5] can be described thus: Clearance in CD-1 mouse at 2 mg/kg, iv measured up to 24 hrs by LC-MS/MS. The format is ADME, organism-based. The settings on record: in vivo. An outline of the steps:
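CD-1 mice given a single 2 mg/kg i.v. dose (n = 3). Plasma collected at 0–24 h (0.083, 0.25, 0.5, 1, 2, 4, 6, 8, 24 h), deproteinized with methanol/acetonitrile 1:1 and analysed by LC/MS/MS. Clearance derived from the plasma concentration–time data.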

Data set [6] concerns RS4-11. The experiment in a line: Antiproliferative activity against human RS4-11 cells assessed as reduction in cell viability at 1 to 100 uM by CCK8 assay. The format is functional, cell-based. The conditions noted are these: dose 1-100 µM, time 6.0 day, TDE = time-dependent effect.
Data set [7] concerns OCI-AML-5. The experiment in a line: Antiproliferative activity against human OCI-AML5 cells assessed as reduction in cell viability incubated for 6 days by CCK8 assay.
For data set [8], the system named is HL-60. The experiment in a line: Antiproliferative activity against human HL-60 cells assessed as reduction in cell viability incubated for 6 days by CCK8 assay.
Data set [9] concerns KMS-11. The experiment in a line: cells. The settings on record: Homo sapiens, KMS-11, 72 h, read-out: Activity.
Data set [10] has as its system RS4-11. Put plainly: Toxicity in SCID mouse xenografted with human RS4-11 cells assessed as body weight LOSS at 25 to 50 mg/kg, ip qd administered consecutively for 21 days. The settings on record: dose 25-50 mg/kg, time 21.0 day. The format is functional, organism-based. The method in brief:
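Female SCID mice, 4 weeks old, implanted subcutaneously in the flank with 1 × 10⁷ RS4:11 cells in 0.2 mL PBS. At about 100 mm³, groups of n = 8 received 25 or 50 mg/kg or vehicle intraperitoneally once daily for 21 days. Body weight and tumors measured twice weekly.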
A general note: Xenograft models place foreign cells or tissue in a host animal.

Active and inactive are the calls of the source. No cut-off for these calls is given here.

On to `Cl.Nc1cccc2c(S(=O)(=O)NCc3ccccc3)cccc12`, for which the result in [1], in data set [2], in [4], in data set [7] and in [8] was Active. In data set [3], the half-inhibitory concentration (IC50) (as a rule, the concentration at which inhibition is half-maximal) was 520 nM. Also, in [5], the clearance (as a rule, the volume of plasma or blood freed of the substance per unit of time) was 163 mL/min/kg. Also, the figures for the Activity entry in data set [6] and in [10] were “Tde” and “Not toxic”, respectively. Moreover, the viability at 10 µM in [9] worked out at 50.4%.
